The text below walks through data of ChEMBL document CHEMBL5154634, “A Modular Synthetic Route Involving N-Aryl-2-nitrosoaniline Intermediates Leads to a New Series of 3-Substituted Halogenated Phenazine Antibacterial Agents” (J Med Chem, 2021).

Broadly, the MIC is the lowest concentration that inhibits growth of the organism. Broadly, the IC50 is the concentration that inhibits the measured activity by half.

In brackets after ≈: the same amount, converted by molar mass. Activity calls are given as the source filed them. No cut-off for these calls is given here.

Series [1] has as its system Staphylococcus aureus. Kind of series: Antibacterial activity against methicillin-resistant Staphylococcus aureus clinical isolate 1 assessed as bacterial growth inhibition. In kind it is functional.
The test system of series [2] is Staphylococcus aureus. Kind of series: Antibacterial activity against methicillin-resistant Staphylococcus aureus 156 assessed as bacterial growth inhibition. In kind it is functional.
A short description of series [3]: Binding affinity to Fe2+ assessed as compound-Fe2+ complex formation by UV-vis spectroscopy.
The subject of series [4] is Staphylococcus aureus. As to the kind of experiment: Antibacterial activity against methicillin-resistant Staphylococcus aureus BAA-44 assessed as bacterial growth inhibition incubated for 16 hrs by broth microdilution susceptibility test. In kind it is functional. Put shortly: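 CLSI broth microdilution with 11 twofold dilutions (0.05–50 μM). Medium was LB for the staphylococci and BHI for VRE 700221. About 10^5 cells per well from a log-phase culture. […] DMSO vehicle up to 0.5% v/v. At least three independent experiments.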
On the technique in general: In broth dilution the organism is exposed to a series of concentrations in liquid medium.

The subject of series [5] is Staphylococcus aureus. As to the kind of experiment: Antibacterial activity against methicillin-resistant Staphylococcus aureus 147 assessed as bacterial growth inhibition. In kind it is functional.
The test system of series [6] is HEK293. As to the kind of experiment: Cytotoxicity against human HEK293 cells assessed as reduction in cell viability incubated for 72 hrs by MTT assay. In kind it is toxicity, cell-based. Put shortly: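 HEK-293 cells in DMEM with 10% FBS, 10⁴ cells/well, seeded overnight. Exposed to 0–200 μM (twofold steps, n = 6) for 72 h at 37 °C. MTT 5 mg/mL added for 4 h, formazan dissolved in DMSO, OD read at 570 nm. Inhibition % = (1 − test/untreated OD) × 100.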

Series [7] concerns Staphylococcus aureus. As to the kind of experiment: Antibacterial activity against methicillin-resistant Staphylococcus aureus 129 assessed as bacterial growth inhibition. In kind it is functional.
The subject of series [8] is Staphylococcus aureus. As to the kind of experiment: Antibiofilm activity against methicillin-resistant Staphylococcus aureus BAA-1707 biofilms assessed as reduction of viable biofilm cells at MBEC measured by CBD assay. In kind it is functional. The procedure, abridged:
(§1)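 After the Calgary biofilm device assay, treated and untreated pegs were removed, sonicated 30 min in PBS and plated for CFU per peg. Log10 reduction of viable biofilm cells at the MBEC determined by comparison with untreated pegs. At least three independent experiments.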

Series [9] relates to Staphylococcus epidermidis. As to the kind of experiment: Antibiofilm activity against methicillin-resistant Staphylococcus epidermidis ATCC 35984 biofilms assessed as reduction of viable biofilm cells at MBEC measured by CBD assay. In kind it is functional. Put shortly:
as §1

Series [10] concerns Staphylococcus aureus. As to the kind of experiment: Induction of iron starvation in methicillin-resistant Staphylococcus aureus BAA-1707 biofilms assessed as upregulation of sfaA gene expression at 1 uM incubated for 4 hrs by RT-qPCR analysis. In kind it is functional. The procedure, abridged: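 MRSA BAA-1707 grown in TSB with 0.5% glucose to OD600 ~0.8–1.0, then biofilms formed 20 h at 37 °C statically in gelatin-coated 24-well plates. Biofilms treated 4 h at 37 °C with compound (1 μM or 1/10 MBEC) or DMSO vehicle. RNA extracted; only RIN ≥7 samples used. One-step SYBR RT-qPCR; ΔCT normalised to ptaA. Three independent experiments.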
A general note: In qPCR the cycle at which signal appears reflects the starting amount.

In series [11] the test system is Staphylococcus epidermidis. Kind of series: Bactericidal activity against methicillin-resistant Staphylococcus epidermidis ATCC 35984 planktonic cells assessed as planktonic eradication incubated for 24 hrs followed by incubation for overnight in fresh medium by Calgary biofilm device assay. In kind it is functional. The procedure, abridged:
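Calgary biofilm device. Biofilms grown 24 h at 37 °C in TSB with 0.5% glucose, then challenged 24 h with twofold compound dilutions. 20 μL of challenge medium transferred into fresh TSB with 0.5% glucose and incubated overnight at 37 °C. MBC is the concentration with no visible turbidity. At least three independent experiments.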

Series [12] deals with Erythrocyte. As to the kind of experiment: Hemolytic activity against human RBC at 200 uM measured after 1 hr. In kind it is toxicity, cell-based. The procedure, abridged:
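2% hRBCs exposed to compound at 200 μM final, added from DMSO stock, for 1 h at 37 °C. Supernatant OD read at 405 nm. Hemolysis normalized between DMSO (0%) and Triton X (100%); three independent experiments.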

The subject of series [13] is Mycobacterium tuberculosis. As to the kind of experiment: Antibacterial activity against Mycobacterium tuberculosis CDC1551 assessed as bacterial growth inhibition incubated for 5 days by luminescence based analysis. In kind it is functional. As to conditions: CDC1551, 120 h, time 5 day. Put shortly: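 Bioluminescent Mtb-lux CDC1551 reporter grown in Middlebrook 7H9 with 0.05% Tween 80, 10% OADC and kanamycin to OD600 0.4–0.8, then diluted to OD600 0.02. Added to twofold drug dilutions (0.003–200 μM). Incubated 5 days at 37 °C, 5% CO2. Luminescence read against 1% DMSO and 10 μM rifampicin controls to give % growth inhibition. MIC taken from a modified Gompertz fit.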

As for `Cc1cccc2nc3c(O)c(Br)c(Cl)c(Br)c3nc12`, the minimal inhibitory concentration (MIC) in series [1] was 0.06 µM (≈ 0.0241 µg/mL); in [2], 0.06 µM (≈ 0.0241 µg/mL); in [4] it was 0.08 µM (≈ 0.0322 µg/mL); in [5], 0.06 µM (≈ 0.0241 µg/mL); in series [7] it was 0.06 µM (≈ 0.0241 µg/mL); in [13] it was 1.59 µM (≈ 0.64 µg/mL). In addition, the outcome in series [3] and in series [10] was Active. Besides, in series [6], the IC50 worked out at 18.3 µM. Also, the Activity in [8] was 2.55 log10CFU; in series [9], 3.65 log10CFU; in series [12], “<= 1%”. Moreover, the MBC in [11] amounted to 0.78 µM (≈ 0.314 µg/mL).
